The whole screen tested about 2,500 compounds, of which about 1,200 (48%) were called active.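 The calls were made as follows: active = mean activation above the low control average plus 3 SD, as set in the primary screen (cut at about 12% in these data); inactive = the rest.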 The set was probably picked from earlier hits. This is one part of the list.

For the test, the target named is Troponin I, cardiac muscle (Homo sapiens) + Troponin T, cardiac muscle (Homo sapiens) + Troponin C, slow skeletal and cardiac muscles (Homo sapiens) (UniProt P19429+P45379+P63316). Put plainly: calcium sensitizers of cardiac thin filaments – biochemical, IANBD-TnC fluorescence, triplicate, confirmation (AID 504383).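 Also: 0% = DMSO at 0.472 mM calcium and 100% = DMSO at 2.9 mM calcium.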 Conditions: IANBD-labeled cardiac RTF, Ca2+ sensitivity fluorescence; at 7.2 µM; stronger effect = higher value; scaled from EC20 to saturating calcium; tested at EC20 calcium, 0.472 mM. The method, boiled down: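 Test system: labelled regulated thin filament protein complex. Dosing: single nominal compound dose of 7.2 µM. Benchmarks: EC20 and EC100 calcium wells. Read-out basis: fluorescence gain scaled between EC20 and EC100 calcium controls. Probe or stimulus: submaximal calcium at 0.472 mM (EC20). Technique: fluorescence. Times: 15 min compound exposure, 25 °C.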
`O=C(C1=NN(c2ccccc2)C2C(=O)N(c3ccccc3)C(=O)C12)c1ccccc1` (stereo not drawn): the activation is 3.95% (inactive). With `Cc1[nH]c2ccccc2c1/C=C/c1cc[n+](C)cc1` the figure was 11.9% (active); with `CCc1ccc(/C=C2\Oc3c(ccc(O)c3CN3CCN(C)CC3)C2=O)cc1`, 8.07% (inactive). In the case of `O=C(COC(=O)C1CCCCC1)Nc1ccc([N+](=O)[O-])cc1`, the activation was 82.4% (active). As for `O=C(c1cccc(F)c1)N1CCN(C(=O)c2cc(-c3ccc(Cl)cc3Cl)on2)CC1`, the activation is 3.41% (inactive).

Consider `CN1C=CC2=C(C#N)C(N)C(C#N)(C#N)C(c3ccccc3)C2C1` (stereo not drawn), for which the activation was 4.16% (inactive). With `Nc1ccc(S(N)(=O)=O)cc1N` the figure was 600% (active); with `CCN(CC)c1ccc(/C=C/C(=O)c2ccc(Br)cc2)cc1`, 11.2% (inactive); with `Cc1ccc(C)c(C(=O)CCC(=O)NCc2ccc(Cl)cc2)c1`, 10.5% (inactive). The result for `Cc1ccc[n+](-c2nc([O-])sc2C=O)c1` reads 64.2% (active); that for `O=C1/C(=C/c2ccc(Br)cc2)Oc2cc(O)ccc21`, 58.7% (active); that for `COc1ccc(NC(=O)CCN2CC(C)OC(C)C2)c(OC)c1` (stereo not drawn), 4.53% (inactive). `O=C1NC(=NCc2ccccc2)S/C1=C\c1ccccc1`: the activation was 50.1% (active). Consider `NC(=O)NNC1=Nc2cccc3cccc1c23`, for which the activation is 6.47% (inactive). On to `N#C/C(=C\c1coc2ccc(O)cc2c1=O)C(=O)Nc1nc2ccccc2s1`, for which the activation was 12.6% (active).

In the case of `COc1ccccc1NS(=O)(=O)c1cc(C(=O)NCCN2CCOCC2)ccc1Cl`, the activation was 2.55% (inactive).

`CCCN(CCC)C(=O)C1c2ccccc2Oc2ccccc21`: the activation was 16.6% (active). With `Cc1occc1C(=O)N=Nc1c(O)n(C)c2ccccc12` the figure was 15.2% (active); with `O=C(NC(NC(=S)Nc1ccccc1C(=O)O)C(Cl)(Cl)Cl)c1ccco1` (stereo not drawn), 5.56% (inactive); with `O=C(c1ccccc1)N1CCN(C(=O)c2ccccc2)CC1`, 4.62% (inactive). With `COc1cc2c(cc1NC(=O)COC(=O)/C=C/c1ccc([N+](=O)[O-])cc1)oc1ccccc12` the figure was 4480% (active); with `Cc1ccc(C2NC(=O)c3c(sc4c3CCN(C)C4)N2)s1` (stereo not drawn), 5.94% (inactive); with `O=C(Cn1c(C(F)(F)F)nc2ccccc21)NCCN1CCCC1`, -3.29% (inactive). Regarding `N#C/C(=C(/O)COC(=O)COc1ccc(Cl)cc1)c1nc2ccccc2[nH]1`, the activation was 13.2% (active). `CC(C)C12CN(C(=O)c3ccccc3[N+](=O)[O-])CC(C(C)C)(CN(C(=O)c3ccccc3[N+](=O)[O-])C1)C2=O`: the activation is 6.99% (inactive). With `c1ccc(CCCN2CCN(c3ccccc3)CC2)cc1` the figure was 7.15% (inactive); with `COc1ccc(C(=O)c2sc3nc(C)cc(-c4cccs4)c3c2N)cc1`, 24.7% (active).

Turning to `O=C(NCc1ccco1)C1CC(c2c(Cl)cccc2Cl)=NO1` (stereo not drawn), the activation is 0.26% (inactive). With `C[C@H](CO)N1C[C@H](C)[C@@H](CN(C)C(=O)Nc2ccc(F)cc2)Oc2ccc(NS(C)(=O)=O)cc2C1=O` the figure was 9.89% (inactive); with `CCC1OC23CCCCC2C(C#N)(C(=N)O3)C1(C#N)C#N` (stereo not drawn), 10.4% (inactive); with `CC(C)(C)NC(=O)NC(=O)Cn1ccsc1=N`, 135% (active). With `NC(=O)[C@@H]1CCCNc2c(I)cc([N+](=O)[O-])cc2C(=O)N[C@@H](CCC(=O)O)C(=O)N[C@@H](CO)C(=O)N1` the figure was 6.37% (inactive). With `CCN(CC)S(=O)(=O)c1ccc2[nH]cc(C(=O)NCCN3CCCCCC3)c(=O)c2c1` the figure was 34.4% (active); with `CN(C)c1ccc(/C=C/C(=O)c2cc(Cl)ccc2O)cc1`, 5.68% (inactive). Regarding `CCN(CC)C(=S)SCC(=O)c1c(C)[nH]c2ccccc12`, the activation is 27% (active). The result for `COc1cc(C2C3CN(C)CC=C3C(C#N)=C(N)C2(C#N)C#N)ccc1OC(C)C` (stereo not drawn) reads 49.2% (active); that for `CN(N=Nc1nc[nH]c1C(=O)NN)C1CCCCC1`, 12.9% (active).

As to `CCOC(=O)c1c(/N=C/c2cccc([N+](=O)[O-])c2O)sc(C)c1C`, the activation was 7.57% (inactive).

`N#Cc1cccc(NC(=S)Nc2ccccc2)c1`: the activation is 6.24% (inactive). With `Cc1c(C)[n+](=O)c(-c2ccc(Br)cc2)c(C)n1[O-]` the figure was 1060% (active); with `NC(=O)NC(=O)COC(=O)c1cccc(NS(=O)(=O)/C=C/c2ccccc2)c1`, 38.6% (active).

Regarding `O=C1CC(/C=C/c2ccco2)=Nc2ccccc2N1`, the activation is 7.68% (inactive). Regarding `CCN(CC)CCCC(C)n1c2nc(=O)[nH]c(=O)c-2nc2cc(Cl)ccc21` (stereo not drawn), the activation is 7.49% (inactive).

`C/C(=N/NC(=O)c1ccncc1)c1cc2ccc(O)cc2oc1=O`: the activation is 4.52% (inactive).

Take `CCN1C(=O)/C(=C/C=C2/CCCN2C)OC1=S`: the activation was 12.9% (active). With `COc1cc(/C=C(\C#N)c2nc3ccccc3[nH]2)cc(OC)c1O` the figure was 37.9% (active); with `Cc1ccc(/C=C2\CCC3=C2OC(N)=C(C#N)C3c2ccc(C)cc2)cc1` (stereo not drawn), 11% (inactive). With `COc1ccc(/C=N/N=C2/CC(C)(C)Cc3n[nH]c(=O)cc32)cc1` the figure was 955% (active). Take `Cc1ccc[n+](-c2nc3ccccc3nc2[N-]S(=O)(=O)c2ccccc2)c1`: the activation was 55.5% (active). With `Cc1cccc(NC(=O)CSc2nnc(CSc3nc(C)cc(C)n3)n2Cc2ccco2)c1` the figure was 8.24% (inactive). With `Cc1ccc(NC(=O)C(C)Sc2nnc(C)n2C2CC2)cc1S(=O)(=O)N1CCOCC1` (stereo not drawn) the figure was 7.55% (inactive); with `Cc1ncc(CO)c2cc(-c3nnc(Nc4ccc5c(c4)OCO5)s3)c(=O)oc12`, 70% (active).

With `O=C(Nc1ccccc1F)C(=Cc1sc(N2CCOCC2)nc1-c1ccccc1)C(=O)Nc1ccccc1F`, the activation is -0.07% (inactive). The result for `Cc1ccc(-c2nn(-c3ccccc3)cc2/C=C2\SC(=S)N(CCCCCC(=O)O)C2=O)o1` reads 23.1% (active). For the molecule `O=C(NCC1CCCO1)c1ccc2c(c1)C(=O)N(c1cccc([N+](=O)[O-])c1)C2=O` (stereo not drawn), the activation is 31.3% (active). Take `Nc1c(S(=O)(=O)c2ccccc2)c2nc3ccccc3nc2n1/N=C/c1ccco1`: the activation is 4.69% (inactive). With `CN(Cc1ccccc1)C(=O)c1[nH]cnc1C(=O)NCc1ccccc1` the figure was 59.9% (active); with `COc1ccc(NC(=O)NS(=O)(=O)c2ccc(C)cc2)cn1`, 7.89% (inactive).

The record behind these values is PubChem BioAssay AID504383 (The Scripps Research Institute Molecular Screening Center, 2011).
